What was measured:
[1] = molecular target: Beta-1 adrenergic receptor (Cavia porcellus, UniProt B0FL73); experiment: The compound was evaluated for the antagonistic activity against beta-1 adrenergic receptor.; assay type: functional; details: read-out: pA2 (converted)
Summary of the method: (§1)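 Isolated tissue suited to each receptor test, held in 10-mL organ baths of Krebs-Henseleit solution at 37 °C and gassed with 95% O2/5% CO2. Antagonism was judged by how several concentrations of test agent altered a cumulative concentration-response curve to a receptor-specific agonist.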

[2] = organism: Cavia porcellus; experiment: Beta-2-adrenoceptor ISA (intrinsic sympathomimetic activity)was measured as relaxant effect against a PGF2-alpha contracted guinea pig trachea at 1x10E-5 M; assay type: functional
[3] = system: Rattus norvegicus; experiment: Maximal change in mean arterial blood pressure (MABP) measured as pretreatment value at dose of 5 mg/kg in SHR; assay type: functional
Summary of the method: (§2)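 Spontaneously hypertensive rats; test agent dissolved or dispersed in 0.5% methylcellulose and given by gastric gavage at 5 mL/kg after a 1-h equilibration. Doses ranged from 1 to 100 mg/kg, with 4–8 animals per dose. MABP and HR were monitored for 4 h. Pretreatment values and maximal % change were recorded, and maximal changes were compared with vehicle by Dunnett's t test.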

[4] = system: Rattus norvegicus; experiment: Maximal change in mean arterial blood pressure (MABP) measured as pretreatment value at dose of 10 mg/kg in SHR; assay type: functional; summary of the method: as §2
[5] = molecular target: Beta-1 adrenergic receptor (Cavia porcellus) (UniProt B0FL73); experiment: Beta-1 adrenergic receptor ISA (intrinsic sympathomimetic activity)using the guinea pig right atria was measured as % increase of positive chronotropic effect (basal spontaneous beating rate) at 1x10E-7 M
Sequence of Beta-1 adrenergic receptor (Cavia porcellus) (B0FL73 1-467): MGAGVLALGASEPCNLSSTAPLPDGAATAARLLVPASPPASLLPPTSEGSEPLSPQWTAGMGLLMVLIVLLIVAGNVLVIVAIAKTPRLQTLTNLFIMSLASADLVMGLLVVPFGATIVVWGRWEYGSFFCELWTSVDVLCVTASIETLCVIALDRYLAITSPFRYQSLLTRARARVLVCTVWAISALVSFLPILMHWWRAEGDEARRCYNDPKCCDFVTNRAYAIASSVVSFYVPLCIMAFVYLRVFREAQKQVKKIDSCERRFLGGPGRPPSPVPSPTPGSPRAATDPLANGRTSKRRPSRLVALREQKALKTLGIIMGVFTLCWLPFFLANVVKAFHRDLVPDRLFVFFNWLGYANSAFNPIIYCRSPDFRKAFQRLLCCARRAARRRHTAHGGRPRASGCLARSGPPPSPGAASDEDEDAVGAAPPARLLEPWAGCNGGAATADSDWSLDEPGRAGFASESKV

[6] = system: Rattus norvegicus; experiment: Maximal change in heart rate (HR) measured as % change from pretreatment value at dose of 25 mg/kg in SHR; assay type: functional; summary of the method: as §2
[7] = system: Rattus norvegicus; experiment: Maximal change in mean arterial blood pressure (MABP) measured as pretreatment value at dose of 25 mg/kg in SHR; assay type: functional; summary of the method: as §2
[8] = system: Rattus norvegicus; experiment: Maximal change in heart rate (HR) measured as pretreatment value at dose of 25 mg/kg in SHR; assay type: functional; summary of the method: as §2
[9] = system: Rattus norvegicus; experiment: Maximal change in mean arterial blood pressure (MABP) measured as % change from pretreatment value at dose of 5 mg/kg in SHR; assay type: functional; summary of the method: as §2
[10] = system: Rattus norvegicus; experiment: Maximal change in mean arterial blood pressure (MABP) measured as % change from pretreatment value at dose of 10 mg/kg in SHR; assay type: functional; summary of the method: as §2
[11] = molecular target: Beta-2 adrenergic receptor (Cavia porcellus, UniProt Q8K4Z4); experiment: The compound was evaluated for the antagonistic activity against beta-2 adrenergic receptor.; assay type: functional; details: read-out: pA2 (converted); summary of the method: as §1
Sequence of Beta-2 adrenergic receptor (Q8K4Z4 whole entry): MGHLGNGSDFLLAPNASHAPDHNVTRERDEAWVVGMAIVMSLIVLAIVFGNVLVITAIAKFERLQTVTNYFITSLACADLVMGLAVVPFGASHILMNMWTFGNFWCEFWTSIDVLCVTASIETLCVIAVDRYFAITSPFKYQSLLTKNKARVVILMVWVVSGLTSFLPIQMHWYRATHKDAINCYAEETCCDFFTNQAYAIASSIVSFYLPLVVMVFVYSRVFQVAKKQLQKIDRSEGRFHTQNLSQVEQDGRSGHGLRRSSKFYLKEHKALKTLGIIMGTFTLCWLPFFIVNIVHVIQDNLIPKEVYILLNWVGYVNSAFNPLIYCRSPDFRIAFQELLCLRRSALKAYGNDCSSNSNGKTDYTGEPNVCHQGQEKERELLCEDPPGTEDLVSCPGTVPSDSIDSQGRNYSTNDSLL

[12] = molecular target: T1, Adrenergic receptor alpha-2 (Rattus norvegicus, UniProt P22086+P19328+P22909); experiment: The compound was evaluated for the antagonistic activity against alpha-2 adrenergic receptor.; assay type: functional
T1 sequence (P22086 whole entry): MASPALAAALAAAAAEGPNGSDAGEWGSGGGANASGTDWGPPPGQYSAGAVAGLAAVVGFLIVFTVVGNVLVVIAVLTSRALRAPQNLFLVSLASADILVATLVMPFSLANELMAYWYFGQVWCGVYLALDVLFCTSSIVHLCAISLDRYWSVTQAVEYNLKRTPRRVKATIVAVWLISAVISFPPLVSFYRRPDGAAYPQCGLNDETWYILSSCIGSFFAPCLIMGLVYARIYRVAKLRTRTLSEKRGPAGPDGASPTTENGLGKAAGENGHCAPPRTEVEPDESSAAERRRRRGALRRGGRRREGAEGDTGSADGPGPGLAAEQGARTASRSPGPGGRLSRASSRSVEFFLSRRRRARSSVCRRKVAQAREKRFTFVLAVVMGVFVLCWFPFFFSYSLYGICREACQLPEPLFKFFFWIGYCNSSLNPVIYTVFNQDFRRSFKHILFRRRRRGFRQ
T1 sequence (P19328 whole entry): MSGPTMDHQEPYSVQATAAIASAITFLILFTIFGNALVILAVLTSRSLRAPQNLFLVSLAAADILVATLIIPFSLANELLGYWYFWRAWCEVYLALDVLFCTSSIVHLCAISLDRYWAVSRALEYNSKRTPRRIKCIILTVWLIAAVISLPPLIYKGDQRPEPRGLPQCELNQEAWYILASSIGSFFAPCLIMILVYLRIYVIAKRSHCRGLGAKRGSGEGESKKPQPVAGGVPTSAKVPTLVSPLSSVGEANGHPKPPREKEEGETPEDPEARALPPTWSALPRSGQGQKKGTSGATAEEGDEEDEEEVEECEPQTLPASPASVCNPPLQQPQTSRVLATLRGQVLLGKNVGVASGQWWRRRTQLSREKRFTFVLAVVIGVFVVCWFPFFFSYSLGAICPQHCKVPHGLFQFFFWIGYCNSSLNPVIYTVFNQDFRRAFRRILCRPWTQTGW
T1 sequence (P22909 whole entry): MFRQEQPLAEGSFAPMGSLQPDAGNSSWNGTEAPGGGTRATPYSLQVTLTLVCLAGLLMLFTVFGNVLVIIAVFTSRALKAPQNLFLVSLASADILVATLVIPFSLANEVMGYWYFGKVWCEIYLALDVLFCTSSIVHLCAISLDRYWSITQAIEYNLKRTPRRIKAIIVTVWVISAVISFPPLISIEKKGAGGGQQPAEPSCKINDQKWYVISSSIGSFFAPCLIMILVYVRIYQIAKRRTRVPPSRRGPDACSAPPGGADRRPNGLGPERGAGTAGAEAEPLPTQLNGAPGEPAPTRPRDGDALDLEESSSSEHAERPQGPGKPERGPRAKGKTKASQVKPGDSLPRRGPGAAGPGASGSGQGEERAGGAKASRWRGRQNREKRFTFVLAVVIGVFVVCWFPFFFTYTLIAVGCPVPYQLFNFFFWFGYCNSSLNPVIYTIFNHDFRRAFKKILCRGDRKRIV

[13] = system: Rattus norvegicus; experiment: Maximal change in heart rate (HR) measured as % change from pretreatment value at dose of 10 mg/kg in SHR; assay type: functional; summary of the method: as §2
[14] = system: Rattus norvegicus; experiment: Maximal change in mean arterial blood pressure (MABP) measured as % change from pretreatment value at dose of 25 mg/kg; assay type: functional; summary of the method: as §2
[15] = system: Rattus norvegicus; experiment: Maximal change in heart rate (HR) measured as % change from pretreatment value at dose of 5 mg/kg in SHR; assay type: functional; summary of the method: as §2
[16] = system: Rattus norvegicus; experiment: TMaximal change in heart rate (HR) measured as pretreatment value at dose of 5 mg/kg in SHR; assay type: functional; summary of the method: as §2
[17] = system: Rattus norvegicus; experiment: Maximal change in heart rate (HR) measured as pretreatment value at dose of 10 mg/kg in SHR; assay type: functional; summary of the method: as §2

Sequence of Beta-1 adrenergic receptor (B0FL73 whole entry): as the sequence (B0FL73 1-467) above

Kb [1]: 31.6 nM | Change [5]: 0% | Kb [11]: 39.8 nM | pA2 [12]: < 5
Compound: CC(CCc1ccccc1)NCC(O)c1ccc(O)c(C(N)=O)c1 (configuration not stated) [LABETALOL]
Change [2]: 62% | MABP [3]: 161 mmHg | MABP [4]: 158 mmHg | Change [6]: -27% | MABP [7]: 163 mmHg | HR [8]: 437 beats min-1 | Change [9]: -14% | Change [10]: -25% | Change [13]: -23% | Change [14]: -31% | Change [15]: -15% | HR [16]: 424 beats min-1 | HR [17]: 457 beats min-1
